Assay results from different studies.
Protocols differ between the studies behind these lines.
Target: Mitogen-activated protein kinase kinase kinase 6 (MAP3K6, Homo sapiens, UniProt O95382)
Residues used in one study (O95382 1-1288): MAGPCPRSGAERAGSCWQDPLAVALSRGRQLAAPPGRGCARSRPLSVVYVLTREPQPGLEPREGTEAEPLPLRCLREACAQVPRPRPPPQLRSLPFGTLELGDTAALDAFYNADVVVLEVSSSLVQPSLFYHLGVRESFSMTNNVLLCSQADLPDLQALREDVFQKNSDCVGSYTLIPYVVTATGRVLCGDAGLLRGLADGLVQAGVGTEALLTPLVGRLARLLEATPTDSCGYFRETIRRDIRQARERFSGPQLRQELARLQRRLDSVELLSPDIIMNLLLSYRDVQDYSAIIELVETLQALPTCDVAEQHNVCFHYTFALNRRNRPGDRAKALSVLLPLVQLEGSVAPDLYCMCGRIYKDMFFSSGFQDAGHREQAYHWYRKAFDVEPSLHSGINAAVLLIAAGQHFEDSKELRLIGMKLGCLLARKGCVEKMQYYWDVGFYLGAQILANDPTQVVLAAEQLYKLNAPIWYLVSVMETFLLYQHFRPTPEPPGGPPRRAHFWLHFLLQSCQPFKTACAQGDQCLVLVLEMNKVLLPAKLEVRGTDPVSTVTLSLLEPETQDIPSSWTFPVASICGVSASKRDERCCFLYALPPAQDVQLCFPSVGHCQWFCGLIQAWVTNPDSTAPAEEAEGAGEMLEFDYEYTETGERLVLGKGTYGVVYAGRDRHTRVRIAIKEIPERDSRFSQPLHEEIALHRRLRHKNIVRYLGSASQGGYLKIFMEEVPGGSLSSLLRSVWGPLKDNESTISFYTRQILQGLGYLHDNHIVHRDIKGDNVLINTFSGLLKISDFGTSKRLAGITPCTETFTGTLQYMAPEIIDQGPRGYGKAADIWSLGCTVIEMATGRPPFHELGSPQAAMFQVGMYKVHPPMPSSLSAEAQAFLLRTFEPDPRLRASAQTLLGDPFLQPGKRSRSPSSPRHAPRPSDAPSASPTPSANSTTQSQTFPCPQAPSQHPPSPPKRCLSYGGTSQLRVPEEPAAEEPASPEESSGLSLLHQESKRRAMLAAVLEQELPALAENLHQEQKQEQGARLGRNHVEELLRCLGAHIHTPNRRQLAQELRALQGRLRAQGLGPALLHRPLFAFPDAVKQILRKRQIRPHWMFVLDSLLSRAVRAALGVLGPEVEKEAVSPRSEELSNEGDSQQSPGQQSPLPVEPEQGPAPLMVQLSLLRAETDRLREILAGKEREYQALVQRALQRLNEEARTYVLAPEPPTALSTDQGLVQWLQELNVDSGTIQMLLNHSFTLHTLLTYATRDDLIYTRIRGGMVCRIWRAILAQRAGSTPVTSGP

Cc1cnc(Nc2ccc(C(=O)N3CCC(N4CCCC4)CC3)cc2)nc1-c1cc2ccccc2s1 — remaining binding (binding; competition with immobilised ligand; 1 µM): 100%
Cc1cc(C)c(-n2ccn3nc(-c4cccnc4)cc23)cc1NC(=O)c1cc(C#N)cc(S(F)(F)(F)(F)F)c1 — remaining binding (cell-free assay; competition with immobilised ligand; 0.1 µM): 100%
O=C(c1ccc(Nc2ncc(Cl)c(-c3cc4ccccc4s3)n2)cc1)N1CCC(N2CCCC2)CC1 — remaining binding (binding; competition with immobilised ligand; 1 µM): 80%
CNC(=O)[C@@H]1CC[C@@H](n2c(-c3ccc4cnccc4c3)nc3ccc(C(=O)NCc4cccc(C(N)=O)c4)cc32)C1 — remaining binding (binding; competition with immobilised ligand; 1 µM): 100%
O=C(c1ccc(Nc2nccc(-c3cc4ccccc4s3)n2)cc1)N1CCC(N2CCCC2)CC1 — remaining binding (binding; competition with immobilised ligand; 1 µM): 91%
N[C@@H]1CCN(c2nccc(-c3cnn4ncccc34)n2)C1 — remaining binding (binding; 1 µM): 57%
CN([C@@H]1CCc2c(CC(=O)O)c3cc(S(C)(=O)=O)ccc3n2C1)S(=O)(=O)c1ccc(F)cc1 — remaining binding (cell-free assay; competition with immobilised ligand; 1 µM): 89%
O=C(Nc1c[nH]nc1C(=O)NC1CCNCC1)c1cc(F)cc(F)c1 — remaining binding (binding; competition with immobilised ligand; 1 µM): 84%
N#CC1(c2ccccn2)CCN(Cc2cc(C(=O)N3CCCC3)c(=O)n3ccccc23)CC1 — remaining binding (cell-free assay; competition with immobilised ligand; 1 µM): 100%
CN(c1nccc(-c2cnn3ncccc23)n1)C1CC1 — remaining binding (binding; 1 µM): 100%
COc1cnc(Nc2cccc(S(N)(=O)=O)c2)nc1N1CCN(c2ccccc2)C(=O)C1 — remaining binding (binding; competition with immobilised ligand; 1 µM): 84%
C[C@@H](c1ccc(-n2cnc3c(N)ncnc32)cc1)N1CCc2nn(C)c(Cc3ccccc3)c2C1=O — remaining binding (binding; competition with immobilised ligand; 0.1 µM): 67%
CCN1CCN(Cc2ccc(C(=O)Nc3ccc(C)c(Oc4ccc5c(c4)CC(=O)N5)c3)cc2C(F)(F)F)CC1 — remaining binding (binding; competition with immobilised ligand; 1 µM): 100%
Nc1ncc2c(n1)-c1c([nH]c3ccc(C#CC4CC4)cc13)CCCC2 — remaining binding (binding; competition with immobilised ligand; 1 µM): 98%
Cc1cnn2ncc(-c3ccnc(N(C)C)n3)c2c1 — remaining binding (binding; 1 µM): 81%
CCS(=O)(=O)c1cc2cc(C[C@@](O)(CC(C)(C)c3ccc(F)cc3C(N)=O)C(F)(F)F)[nH]c2cn1 — remaining binding (cell-free assay; competition with immobilised ligand; 1 µM): 100%
C[C@H]1CCN(c2nccc(-c3cnn4ncccc34)n2)C1 — remaining binding (binding; 1 µM): 57%
COc1ncc2cc3ccccc3nc2c1C#N — remaining binding (cell-free assay; competition with immobilised ligand; 5 µM): 100%
COc1ccc2cc(OCC3(C(=O)O)CN(C(=O)c4ccc(F)cc4)C3)ccc2c1 — remaining binding (cell-free assay; competition with immobilised ligand; 1 µM): 95%
CN(C)c1ncc(F)c(-c2cnn3ncccc23)n1 — remaining binding (binding; 1 µM): 97%
CCCOc1ccc([C@@H]2[C@@H](C(=O)O)[C@H](c3ccc4c(c3)OCO4)CN2CC(=O)Nc2c(CC)cccc2CC)cc1 — remaining binding (cell-free assay; competition with immobilised ligand; 1 µM): 77%
CN(CCCC(F)(F)F)c1nccc(-c2cnn3ncccc23)n1 — remaining binding (binding; 1 µM): 100%
